Measurements of several laboratories.
Each line is one published result; the experiments were not run side by side.
Target: Serine/threonine-protein kinase PAK 2 (PAK2, Homo sapiens, UniProt Q13177)

SMILES | effect on | mode | method | concentration | endpoint | result
CCOc1cc(-c2nncn2C)ccc1Nc1ncc2cc(C)nc(NCC(C)(C)C)c2n1 | enzyme activity | inhibitor | FRET | 1 µM | inhibition | < 15%
COc1cc(Nc2cnc(C#N)c(O[C@H](C)CN(C)C)n2)ncc1-c1cnn(C)c1 | enzyme activity | inhibitor | radiometric | 10 µM | remaining activity | 70%
CC(C)(O)[C@H]1CC[C@H](Nc2ccc3ncc(-c4cccc(C(F)(F)F)c4)n3n2)CC1 | enzyme activity | inhibitor |  | 1 µM | remaining activity | 93.4%
COc1cc2ncnc(Nc3ccc(Oc4ccccc4)cc3C)c2cc1OC | enzyme activity | inhibitor |  | 1 µM | inhibition | 2%
O=C1CCc2cc(Nc3cc(OC4CCOCC4)c([N+](=O)[O-])cc3Cl)ccc2N1 | cell-free assay |  | competition with immobilised ligand | 1 µM | remaining binding | 96%
COc1cc(Nc2c(C#N)cnc3cc(OCCCN4CCN(C)CC4)c(OC)cc23)c(Cl)cc1Cl | cell-free assay |  |  | 0.5 µM | remaining signal | 69.4%
Cc1ccc(NC(=O)c2ccc(C)c(C(F)(F)F)c2)cc1C#Cc1nn(C2CCC(O)CC2)c2ncnc(N)c12 (centres unmarked) | cell-free assay |  |  | 10 µM | remaining signal | 68%
Cc1noc([C@H]2C[C@@H](c3ccc(C(F)(F)F)cc3)CN(C(=O)N3CCS(=O)(=O)C3)C2)n1 | cell-free assay |  | competition with immobilised ligand | 1 µM | remaining binding | 87%
CNc1cccc2cc(C(=O)Nc3ccc(C(=O)O)cc3)c(=O)[nH]c12 | enzyme activity | inhibitor |  | 10 µM | inhibition | 20%
Cc1ccc(Nc2nccc(N(C)c3ccc4c(C)n(C)nc4c3)n2)cc1S(N)(=O)=O | enzyme activity | inhibitor |  | 10 µM | inhibition | 24%
O=C(Nc1cnn(-c2csc(C(=O)NC3COC3)c2)c1)Nc1c(F)cccc1Cl | enzyme activity | inhibitor |  | 5 µM | remaining activity | 95.3%
CN1CC(Oc2cnc(C#N)cc2-c2ccn3nc(NC(=O)C4CC4)cc3c2)C1 | enzyme activity | inhibitor |  | 1 µM | inhibition | -7%
O=C(Nc1cnc(Oc2ccc(F)cc2)nc1)N1CCc2ncccc2[C@@H]1c1ccc(F)cc1 | cell-free assay |  | competition with immobilised ligand | 1 µM | remaining binding | 59%
O=C1NC(=O)c2cc(Nc3ccc(F)cc3)c(Nc3ccc(F)cc3)cc21 | cell-free assay |  |  | 0.5 µM | remaining signal | 98.5%
Cc1cc(NC(=O)c2cccc(S(F)(F)(F)(F)F)c2)cc(-n2ccn3nc(-c4cccnc4)cc23)c1 | cell-free assay |  | competition with immobilised ligand | 1 µM | remaining binding | 100%
COc1cc2ncnc(Nc3ccc(F)c(Cl)c3)c2cc1OCCCN1CCOCC1 | cell-free assay |  |  | 0.5 µM | remaining signal | 100%

SMILES | effect on | mode | method | concentration | endpoint | result
Oc1cccc(-c2nc(N3CCOCC3)c3oc4ncccc4c3n2)c1 | enzyme activity | inhibitor |  | 10 µM | remaining activity | 106%
C#Cc1cccc(Nc2ncnc3cc(OCCOC)c(OCCOC)cc23)c1 | cell-free assay |  |  | 0.5 µM | remaining signal | 99.1%
CCCS(=O)(=O)Nc1ccc(F)c(C(=O)c2c[nH]c3ncc(-c4ccc(Cl)cc4)cc23)c1F | enzyme activity | inhibitor |  | 1 µM | inhibition | < 10%
CCN(CC)CCNC(=O)c1c(C)[nH]c(/C=C2\C(=O)Nc3ccc(F)cc32)c1C | enzyme activity | inhibitor |  | 10 µM | inhibition | 8%
Cc1cc(NC(=O)c2cccc3cc(-c4cccc5[nH]nc(N)c45)ccc23)ccc1F | enzyme activity | inhibitor |  | 0.1 µM | activity vs control | 98%
CS(=O)(=O)N1CCCC(NC(=O)[C@H](CCC2CCCCC2)NC(=O)c2ccc(CNC(=O)c3cnc4ccccn34)cc2)C1 (some centres unmarked) | cell-free assay |  | competition with immobilised ligand | 0.1 µM | remaining binding | 93%
CNCc1ccc(-c2cc(-c3nc(-c4ccc(S(=O)(=O)C(C)C)cc4)cnc3N)on2)cc1 | enzyme activity | inhibitor |  | 0.4 µM | inhibition | 7%
Cc1cnc(NC2CCOCC2)nc1-n1cnc(C(=O)NC(CN)c2cc(F)cc(Cl)c2)c1 (centres unmarked) | enzyme activity | inhibitor | radiometric | 1 µM | remaining activity | 77%
O=C(CSc1nc2nccnc2c(=O)n1CCc1ccccc1)Nc1nccs1 | enzyme activity | inhibitor |  | 10 µM | inhibition | 1%
Cc1ccc(C(=O)Nc2ccc(CN3CCN(C)CC3)c(C(F)(F)F)c2)cc1C#Cc1cnc2cccnn12 | enzyme activity | inhibitor |  | 23.5 nM | remaining activity | 70%
CN([C@@H]1CCc2c(CC(=O)O)c3ccccc3n2C1)S(=O)(=O)c1ccc(F)cc1 | cell-free assay |  | competition with immobilised ligand | 1 µM | remaining binding | 100%
Cc1sc(C(=O)NC2COC2)cc1-n1cc(NC(=O)Nc2c(F)cccc2Cl)cn1 | enzyme activity | inhibitor |  | 10 µM | remaining activity | 106%
Cn1cc(Cl)c2c(Oc3c(F)cc(Nc4cc(Cl)nc(N)n4)cc3F)ccnc21 | cell-free assay |  | competition with immobilised ligand | 0.1 µM | remaining binding | 100%
CC(C)(C)c1nc(-c2cccc(NS(=O)(=O)c3c(F)cccc3F)c2F)c(-c2ccnc(N)n2)s1 | enzyme activity | inhibitor | radiometric | 1 µM | remaining activity | 88%
CC(C)(O)c1cncc(-c2nc3ccc(F)cc3n2C2CC2)c1 | cell-free assay |  | competition with immobilised ligand | 1 µM | remaining binding | 100%
FC(F)(F)Oc1cccc(-c2cnc3ccc(-c4ccncc4)nn23)c1 | enzyme activity | inhibitor | radiometric | 1 µM | activity vs control | 95%
